According to PubChem BioAssay AID1381 (University of Pittsburgh Molecular Library Screening Center, 2008):
Among all 220,000 compounds or so, about 1,000 (0.45%) were called active.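 The calls were made as follows: active = plate z-score of nuclear minus cytoplasmic receptor signal below a set negative limit, without overly bright fluorescence or cell loss (cut at about -3.5 in these data, passing the limit was not always enough); inactive = the rest, inconclusive results apart.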 This excerpt belongs to a sample that is enriched for actives.

Experiment: inhibitors of GR-EGFP nuclear translocation, primary screen, dynein cargo transport inhibitor project, imaging, high-content, 3617.4 mouse cells (AID 1381)
Conditions: stimulated with dexamethasone, 1 µM
Outline: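 Buffer or medium: Induction medium lacking tetracycline, stripped serum | Also added: Dexamethasone agonist, 1.0 µM final, for 30 min | Timing: 48 h induction, 1 h compound, 30 min dex at 37 °C | Detection: Formaldehyde fixation, Hoechst nuclear stain, 10x automated fluorescence imaging | Measure: Nuclear versus cytoplasmic GR-EGFP signal, averaged per well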

[1] = measured here: cell count per field, at 20 µM
[2] = measured here: cytoplasmic GR-EGFP intensity, at 20 µM, stronger effect = higher value
[3] = measured here: nuclear GR-EGFP intensity, at 20 µM, stronger effect = lower value
[4] = measured here: cell count per field, at 50 µM
[5] = measured here: cytoplasmic GR-EGFP intensity, at 50 µM, stronger effect = higher value
[6] = measured here: nuclear GR-EGFP intensity, at 50 µM, stronger effect = lower value

Structure (SMILES)	z-score (at 20 µM, stronger effect = lower value)	z-score [1]	z-score [2]	z-score [3]	z-score (at 50 µM, stronger effect = lower value)	z-score [4]	z-score [5]	z-score [6]
CC1=C/C(=N\OS(=O)(=O)c2ccccc2)C=CC1=O	–	–	–	–	-4.5 (active)	-1.11	1.28	-2.71
O=C(/C=C/Sc1ncn[nH]1)c1ccc(Cl)cc1	-3.98 (active)	0.0934	1.02	-1.6	–	–	–	–
CSC1=N/C(=C\c2ccc3c(c2)OCO3)C(=O)S1	–	–	–	–	-0.0628 (inactive)	-0.123	-0.227	-0.89
O=S1(=O)CC/C(=N\Nc2ccc(F)cc2)c2ccsc21	-0.204 (inactive)	-0.257	-0.126	-0.15	–	–	–	–
O=C(COC(=O)c1ccccc1)Nc1cccc(S(=O)(=O)N2CCOCC2)c1	0.599 (inactive)	-0.0984	-0.271	0.704	–	–	–	–
COc1cc2c(cc1OC)C(Nc1ccc(S(N)(=O)=O)cc1)=NC(C)(C)C2	0.371 (inactive)	0.476	-0.265	0.242	–	–	–	–
C=CCn1cc(C(=O)NCc2ccc(Cl)cc2)c(=O)c2cc(S(=O)(=O)N(CC)CC)ccc21	0.479 (inactive)	-0.781	-0.191	1.32	–	–	–	–
Cc1cc(-c2n[nH]c(=S)n2/N=C/C(Br)=C/c2ccccc2)n[nH]1	-4.43 (active)	-1.17	0.939	-2.57	–	–	–	–
O=C(CC(NC(=O)c1ccccc1)c1ccccc1)Nc1ccc(F)c(F)c1 (configuration not stated)	-0.729 (inactive)	0.477	-0.215	-0.567	–	–	–	–
O=C(Nc1ccn(Cc2ccccc2)n1)c1n[nH]c([N+](=O)[O-])c1Cl	1.15 (inactive)	-1.23	-0.194	0.757	–	–	–	–
CCCC1NC(=S)NC(C)=C1C(C)=O (configuration not stated)	0.661 (inactive)	0.486	-0.194	0.234	–	–	–	–
COC(=O)[C@@H]1CC[C@H](C)[C@@H](c2ccc(C)cc2)N1C(=O)c1ccc(/C=N/O[C@H](C)c2cn([C@@H]3COC[C@H]3O)nn2)cc1	0.697 (inactive)	0.326	-0.241	0.639	–	–	–	–
COc1ccc(-c2csc(-c3cccs3)n2)cc1OC	0.847 (inactive)	0.288	-0.331	0.694	–	–	–	–
O=C(NCc1ccc(F)cc1)C(c1ccccc1)N(C(=O)c1csnn1)C1CC1 (configuration not stated)	2.29 (inactive)	-1.97	-0.277	0.843	–	–	–	–
Cc1cc(NC(=O)Nc2ccc(Cl)cc2)n(-c2ccccc2)n1	-0.438 (inactive)	-0.392	-0.229	0.639	–	–	–	–
NNC(=O)c1ccc(Cl)cc1Cl	0.203 (inactive)	-0.823	-0.243	0.206	–	–	–	–
Cc1cccc(Oc2c([N+](=O)[O-])c(=O)n(C)c3ccccc23)c1	-4.31 (active)	0.72	0.943	-2.29	–	–	–	–
Cc1ccc(Cn2c(NC(=O)c3ccco3)nc3ccccc32)cc1	0.337 (inactive)	-0.00289	-0.18	0.336	–	–	–	–
Cn1c2ccccc2c(=O)c2c(O)cccc21	-0.39 (inactive)	0.337	-0.342	-0.208	–	–	–	–
CC1CCN(C(=O)c2ccc(S(=O)(=O)Cc3cc(F)ccc3F)c([N+](=O)[O-])c2)CC1	-3.71 (active)	-1.15	0.395	-2.24	–	–	–	–
O=C(Nc1ccc(F)cc1)c1cccnc1N1CCOCC1	–	–	–	–	0.0462 (inactive)	1.37	-0.00933	0.174
O=C1c2ccccc2NC(c2ccccn2)N1NS(=O)(=O)c1ccccc1 (configuration not stated)	-1.12 (inactive)	1.24	-0.348	-0.844	–	–	–	–
COC(=O)c1ccc(CSc2nnc(N)s2)o1	-0.747 (inactive)	0.802	-0.292	-0.243	–	–	–	–
CC1CCN(C(=O)c2ccc(CSc3ccc(Cl)cc3)cc2)CC1	-0.555 (inactive)	0.71	-0.258	-0.29	–	–	–	–

Structure (SMILES)	z-score (at 20 µM, stronger effect = lower value)	z-score [1]	z-score [2]	z-score [3]	z-score (at 50 µM, stronger effect = lower value)	z-score [4]	z-score [5]	z-score [6]
COc1ccc(C(CCN(Cc2ccc(OC)c(OC)c2)C(=O)CCl)c2ccccc2)cc1 (configuration not stated)	-5.18 (active)	-0.271	0.893	-2.94	–	–	–	–
Cc1ccc(CN2CCC(N3CCC(C(=O)NCC4CCCO4)CC3)CC2)o1 (configuration not stated)	0.0309 (inactive)	-0.115	-0.27	0.507	–	–	–	–
Cc1cc(C)nc(S/C=C/C(=O)c2ccccc2)n1	-5.15 (active)	1.04	1.08	-2.68	–	–	–	–
CCC1(CC)NC(=O)N(CC(=O)OCC(=O)NC(=O)c2ccccc2)C1=O	-0.1 (inactive)	1.43	-0.273	0.236	–	–	–	–
O=[N+]([O-])c1cccc(-c2nnc3c4ccccc4c4ccccc4n23)c1	-0.00649 (inactive)	0.483	1.22	0.469	–	–	–	–
O=Cc1ccc(Oc2cccc(C(F)(F)F)c2)nc1	1.74 (inactive)	-2.12	0.359	1.33	–	–	–	–
CS(=O)(=O)c1ccc(Cl)c(NC(=O)Nc2ccccc2)c1	1.27 (inactive)	-0.472	-0.245	0.728	–	–	–	–
NS(=O)(=O)c1ccc(CCNC(=O)NC2CCCCC2)cc1	0.431 (inactive)	0.299	-0.269	0.126	–	–	–	–
CC(=O)c1ccc(-c2nnc(CCC(=O)N(C)Cc3cnc4ccccn34)o2)s1	-0.0124 (inactive)	-0.441	-0.212	0.00751	–	–	–	–
O=C(NCC1CCCO1)c1cc(-c2ccccc2)nc2ccccc12 (configuration not stated)	0.068 (inactive)	0.631	-0.236	0.0806	–	–	–	–
C=CCOC(=O)C1=C(C)OC(N)=C(C#N)C1c1ccc(F)cc1 (configuration not stated)	-1.1 (inactive)	0.643	-0.165	-0.354	–	–	–	–
O=C(CCc1nnc(CCCCc2ccccc2)o1)NC(c1cccnc1)C(F)(F)F (configuration not stated)	-0.699 (inactive)	1.17	-0.266	-0.517	–	–	–	–
Cc1cc(=O)oc2c1c(C)nn2-c1ccc(Cl)cc1	-0.357 (inactive)	1.43	-0.242	-0.696	–	–	–	–
CCc1cccc(NC(=O)CCC(=O)O)c1	0.674 (inactive)	-0.0336	-0.309	-0.143	–	–	–	–
O=C(NNC(=O)c1ccccc1[N+](=O)[O-])Nc1ccccc1C(F)(F)F	-1.96 (inactive)	0.934	-0.0968	-0.966	–	–	–	–
COc1ccc(-n2cnc3cc(C(=O)NC4CCCC4)ccc32)cc1	0.728 (inactive)	-0.477	-0.235	0.5	–	–	–	–
Cc1nnc(SCCCCSc2nnc(C)c(=O)[nH]2)[nH]c1=O	-0.311 (inactive)	-0.339	-0.259	-0.0707	–	–	–	–
O=C(CCl)Nc1cccc(CP(=O)(c2ccccc2)c2ccccc2)c1	-3.86 (active)	0.102	0.338	-1.58	–	–	–	–
CCOc1ccccc1N1CCN(C(=O)COc2ccc3c(C)cc(=O)oc3c2)CC1	1.35 (inactive)	-0.138	-0.356	0.787	–	–	–	–
O=C(NCc1ccccc1)c1ccc(CNc2c(N3CCCC3)c(=O)c2=O)cc1	1.94 (inactive)	-1.79	-0.175	1.39	–	–	–	–
Cn1c(=O)c([N+](=O)[O-])c(Oc2ccccc2)c2ccccc21	-6.51 (active)	0.669	1.62	-2.76	–	–	–	–
N#CC1=C(N)Oc2c(sc3ccccc23)C1c1ccco1 (configuration not stated)	-0.943 (inactive)	0.511	0.878	0.0658	–	–	–	–
COc1cc(CO)c(C2(CO)CCCC2)cc1OC	0.000321 (inactive)	-0.54	-0.145	0.499	–	–	–	–
Cc1cccc(C)c1NC1=NC(=S)N(c2ccc(N(C)C)cc2)C1(C)C	1.25 (inactive)	0.0641	-0.0144	0.985	–	–	–	–
